The record followed here is ChEMBL document CHEMBL1135629, “The effect of exchanging various substituents at the 2-position of 2-methoxyestradiol on cytotoxicity in human cancer cell cultures and inhibition of tubulin polymerization” (J Med Chem, 2002).

What is called GI50 is the concentration giving 50% growth inhibition. Usually IC50 stands for the concentration needed to halve the response being measured. Lower therefore signals greater potency.

Where only a bound is given, the exact number is not on record here.

The species named for assay [1] is Homo sapiens. Put plainly: Cytotoxicity against the cancer cell lines CNS SF-539. The class given is functional. Summed up:
(§1)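 Human tumor cell line panel (about 55 lines) exposed to compound across 10^-4 to 10^-8 M. GI50 is the concentration giving 50% growth inhibition; values outside the range are set to the range limits.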

A further assay addresses Tubulin (Bos taurus, UniProt Q6B856+Q862L2+Q862F3). The assay is described as follows: Inhibition of tubulin polymerization measured at 12 uM tubulin concentration. The class given is protein assay. The essentials:
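Bovine brain tubulin, electrophoretically homogeneous, at 1.2 mg/mL (12 μM), preincubated at 26 °C with varying compound concentrations (up to 40 μM), then chilled on ice before GTP was added. Polymerization at 26 °C followed by turbidity at 350 nm, with extent read at 20 min. IC50 determined graphically from at least two independent assays.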

The species named for assay [2] is Homo sapiens. Put plainly: Cytotoxicity against the cancer cell lines melanoma UACC-62. The class given is functional. Summed up: as §1
Assay [3] is filed under the species Homo sapiens. The assay is described as follows: Cytotoxicity against the cancer cell lines ovarian OVCAR-3. The class given is functional. Summed up: as §1
The species entered for assay [4] is Homo sapiens. Put plainly: Cytotoxicity against the cancer cell lines renal SN12C. In kind it is functional. The essentials:
as §1

Assay [5] is filed under the species Homo sapiens. The assay is described as follows: Cytotoxicity against the cancer cell lines lung HOP-62. The class given is functional. The essentials: as §1
For assay [6], the species on record is Homo sapiens. The assay is described as follows: Cytotoxicity against the cancer cell lines prostate DU-145. The class given is functional. The essentials: as §1
Assay [7] is filed under the species Homo sapiens. Put plainly: Cytotoxicity against the cancer cell lines breast MDA-MB-435. In kind it is functional. Summed up:
as §1

For assay [8], the species on record is Homo sapiens. The assay is described as follows: Cytotoxicity against the cancer cell lines colon HCT116. The class given is functional. Summed up:
as §1

On to `CC#Cc1cc2c(cc1O)CC[C@@H]1[C@@H]2CC[C@]2(C)[C@@H](O)CC[C@@H]12`, for which the GI50 amounted to 0.95 µM in the assay listed under Homo sapiens [1]; 0.5 µM in the assay filed under Homo sapiens [2]; 0.34 µM in the assay filed under Homo sapiens [3]; 6.9 µM in the assay listed under Homo sapiens [4]; 1.7 µM in the assay listed under Homo sapiens [5]; 3.6 µM in the assay filed under Homo sapiens [6]. Further, the GI50 in the assay listed under Homo sapiens [7] was determined as 0.13 µM; in the assay listed under Homo sapiens [8], 0.48 µM. For the same compound, the IC50 on Tubulin was determined as 4.9 µM.
In the case of `C[C@]12CC[C@@H]3c4cc(C#N)c(O)cc4CC[C@H]3[C@@H]1CC[C@@H]2O`, the GI50 in the assay listed under Homo sapiens [1] is above 100 µM; in the assay listed under Homo sapiens [2] it was 6.1 µM; in the assay listed under Homo sapiens [3], above 100 µM; in the assay listed under Homo sapiens [4], 48 µM; in the assay listed under Homo sapiens [5], 56 µM; in the assay listed under Homo sapiens [6], 34 µM. The GI50 in the assay filed under Homo sapiens [7] and in the assay listed under Homo sapiens [8] was above 100 µM each time. At Tubulin, this compound gave an IC50 above 40 µM.
For the compound `C[C@]12CC[C@@H]3c4cc(OCCO)c(O)cc4CC[C@H]3[C@@H]1CC[C@@H]2O`, the GI50 in the assay listed under Homo sapiens [1] was found to be 11 µM; in the assay filed under Homo sapiens [2] it was 13 µM; in the assay listed under Homo sapiens [3] it was 8.7 µM; in the assay listed under Homo sapiens [4] it was 19 µM; in the assay listed under Homo sapiens [5] it was 18 µM; in the assay listed under Homo sapiens [6], 16 µM. For the same compound, the GI50 is 16 µM in the assay listed under Homo sapiens [7] and 15 µM in the assay filed under Homo sapiens [8]. The same compound had an IC50 against Tubulin of 9.6 µM.
Take `C[C@]12CC[C@@H]3c4cc(C#Cc5ccccc5)c(O)cc4CC[C@H]3[C@@H]1CC[C@@H]2O`: the GI50 in the assay filed under Homo sapiens [1] stood at 16 µM; in the assay filed under Homo sapiens [2] it was 12 µM; in the assay listed under Homo sapiens [3], 14 µM; in the assay filed under Homo sapiens [4], 11 µM; in the assay listed under Homo sapiens [5], 14 µM; in the assay filed under Homo sapiens [6], 16 µM. The GI50 came to 16 µM in the assay filed under Homo sapiens [7] and 14 µM in the assay filed under Homo sapiens [8]. This compound also had an IC50 against Tubulin above 40 µM.
With `CN(C)CC/N=C/c1cc2c(cc1O)CC[C@@H]1[C@@H]2CC[C@]2(C)[C@@H](O)CC[C@@H]12`, the GI50 in the assay filed under Homo sapiens [1] was found to be 22 µM; in the assay filed under Homo sapiens [2] it was 17 µM; in the assay filed under Homo sapiens [3] it was 21 µM; in the assay listed under Homo sapiens [4] it was 22 µM; in the assay listed under Homo sapiens [5] it was 19 µM; in the assay listed under Homo sapiens [6], 22 µM. Moreover, the GI50 in the assay filed under Homo sapiens [7] turned out to be 19 µM; in the assay listed under Homo sapiens [8], 15 µM. This compound also came in with an IC50 against Tubulin above 40 µM.
In the case of `C#Cc1cc2c(cc1O)CC[C@@H]1[C@@H]2CC[C@]2(C)[C@@H](O)CC[C@@H]12`, the GI50 stood at 2.3 µM in the assay listed under Homo sapiens [1]; 4.8 µM in the assay listed under Homo sapiens [2]; 3.8 µM in the assay filed under Homo sapiens [3]; 6.4 µM in the assay filed under Homo sapiens [4]; 6.2 µM in the assay listed under Homo sapiens [5]; 10 µM in the assay filed under Homo sapiens [6]. Further, the GI50 in the assay listed under Homo sapiens [7] turned out to be 2.2 µM; in the assay listed under Homo sapiens [8] it was 3.9 µM. On Tubulin, the IC50 is 13 µM.
For `C[C@]12CC[C@@H]3c4cc(/C=C/CO)c(O)cc4CC[C@H]3[C@@H]1CC[C@@H]2O`, the GI50 was 0.25 µM in the assay filed under Homo sapiens [1]; 0.47 µM in the assay listed under Homo sapiens [2]; 5.3 µM in the assay filed under Homo sapiens [3]; 6.2 µM in the assay filed under Homo sapiens [4]; 5.5 µM in the assay filed under Homo sapiens [5]; 0.9 µM in the assay filed under Homo sapiens [6]. Also, the GI50 was 0.052 µM in the assay filed under Homo sapiens [7] and 0.47 µM in the assay listed under Homo sapiens [8]. The IC50 against Tubulin came to 6.3 µM.
Regarding `COc1cc(/C=C/c2cc3c(cc2O)CC[C@@H]2[C@@H]3CC[C@]3(C)[C@@H](O)CC[C@@H]23)cc(OC)c1OC`, the GI50 turned out to be 2 µM in the assay filed under Homo sapiens [1]; 2.7 µM in the assay listed under Homo sapiens [2]; 3.2 µM in the assay filed under Homo sapiens [3]; 2.4 µM in the assay listed under Homo sapiens [4]; 3.6 µM in the assay filed under Homo sapiens [5]; 2.8 µM in the assay filed under Homo sapiens [6]. Besides, the GI50 in the assay listed under Homo sapiens [7] turned out to be 4.4 µM; in the assay listed under Homo sapiens [8] it was 3.2 µM. At Tubulin, the IC50 is above 40 µM.
Regarding `C[C@]12CC[C@@H]3c4cc(/C=N/CCO)c(O)cc4CC[C@H]3[C@@H]1CC[C@@H]2O`, the GI50 in the assay listed under Homo sapiens [1] was 13 µM; in the assay listed under Homo sapiens [2], 16 µM; in the assay filed under Homo sapiens [3], 19 µM; in the assay filed under Homo sapiens [4] it was 18 µM; in the assay listed under Homo sapiens [5], 23 µM; in the assay filed under Homo sapiens [6], 20 µM. In addition, the GI50 in the assay listed under Homo sapiens [7] is 17 µM; in the assay filed under Homo sapiens [8], 11 µM. Further, the IC50 against Tubulin is above 40 µM.
Regarding `COc1cc2c(cc1O)CC[C@@H]1[C@@H]2CC[C@]2(C)[C@@H](O)CC[C@@H]12` [2-METHOXYESTRADIOL], the GI50 in the assay filed under Homo sapiens [1] is 0.32 µM; in the assay filed under Homo sapiens [2], 0.36 µM; in the assay filed under Homo sapiens [3], 0.21 µM; in the assay filed under Homo sapiens [4], 0.95 µM; in the assay filed under Homo sapiens [5] it was 0.7 µM; in the assay filed under Homo sapiens [6] it was 1.8 µM. Also, the GI50 was 0.08 µM in the assay listed under Homo sapiens [7] and 0.47 µM in the assay filed under Homo sapiens [8]. In addition, on Tubulin, the IC50 was determined as 4.7 µM.
